Assay outcomes (PubChem)
The list is not random: actives were taken first. Their share in the collection is about 3.1%.
hERG protect: shields human hERG channel from block by proarrhythmic agents; Q12809; CHO-hERG, FluxOR thallium flux, dofetilide IC70 present; activation (rescue from dofetilide block), less the hit threshold, % at 10 µM; 310,000 tested, 0.51% active;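 active = activation above the mean of controls blocked by dofetilide plus 5 SD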;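 note: thallium influx through hERG after potassium depolarization seen as dye fluorescence rise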
KCNK9 inh: inhibitors of human KCNK9 two-pore domain potassium channel. Q9NPC2. HEK293 KCNK9, FluxOR thallium flux fluorescence; hits give low values. B-score at 10 µM. 310,000 tested, 1.2% active. AID 488922;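 active = ratio B-score over 3 SD below the library mean, with starting fluorescence within 5 SD of its mean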;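 note: negative B-score means less thallium flux so channel inhibition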
KCNK3 inh: human KCNK3 channel inhibition, primary screen; CHO-KCNK3 thallium flux, FluxOR fluorescence; hits give low values; B-score at 10 µM; 340,000 tested, 0.84% active; AID 602410;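 active = B-score under library mean minus 4 SD, starting fluorescence ratio at most library mean plus 5 SD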;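 note: more negative B-score means stronger inhibition of thallium flux through KCNK3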
Target sequence (O14649 whole entry, looked up): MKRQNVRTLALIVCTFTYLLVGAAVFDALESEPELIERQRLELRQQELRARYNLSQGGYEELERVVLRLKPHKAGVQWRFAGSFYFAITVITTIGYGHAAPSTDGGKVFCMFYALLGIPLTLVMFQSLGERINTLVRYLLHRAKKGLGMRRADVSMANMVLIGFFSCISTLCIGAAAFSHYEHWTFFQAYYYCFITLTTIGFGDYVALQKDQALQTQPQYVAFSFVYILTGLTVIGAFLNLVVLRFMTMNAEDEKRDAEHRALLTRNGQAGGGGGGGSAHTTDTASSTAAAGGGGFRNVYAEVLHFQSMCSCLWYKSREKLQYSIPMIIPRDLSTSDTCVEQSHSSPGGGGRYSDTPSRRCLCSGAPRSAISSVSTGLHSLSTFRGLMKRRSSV
KCNQ1 block: human KCNQ1 channel inhibition. CHO-K1 KCNQ1, FluxOR thallium flux fluorescence; hits give high values. B-score at 10 µM. 310,000 tested, 1.3% active;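 active = compounds whose thallium flux B-score, printed positive for inhibition, exceeds three library SD while starting fluorescence stays within three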;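 note: channel opened by potassium depolarization with thallium stimulus after 20 min compound exposure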
KCNQ1 act: potentiates or activates the human KCNQ1 potassium channel. CHO-K1 KCNQ1, thallium flux FluxOR fluorescence; hits give high values. 310,000 tested, 0.35% active. B-score at 10 µM. AID 2648;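 active = fluorescence ratio B-score, a plate-corrected score, at least three library SD, with initial intensity B-score within 5 SD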
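Assay system: stable KCNQ1 CHO-K1 line; medium: assay buffer, equal DMSO in all wells; timing: 90 min dye loading and 20 min compound exposure, both at room temperature; technique: kinetic FluxOR thallium fluorescence, 10-s 1-Hz baseline, 110-s post-stimulus read; read-out basis: B score of baseline-normalized fluorescence ratio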
Of the large screens only hits and unclear results are named; the others gave an inactive call.

O=C(Cn1nnc2ccccc21)OCc1ccccc1	none
CCN(Cc1ccccc1)C(=O)Cn1c(=O)n(CCC(=O)N2CCCCC2)c(=O)c2sccc21	none
COc1ccccc1N1CCN(C2CC(=O)N(c3cccc(Cl)c3)C2=O)CC1 (stereo unspecified)	none
COc1ccc(CN(C)CC(=O)Nc2cccc(S(=O)(=O)N(C)c3ccccc3)c2)c(OC)c1	none (no result: hERG protect, KCNK9 inh, KCNQ1 block, KCNQ1 act)
Cn1c(=O)c(C(=O)NCc2ccccc2)c(O)c2ccccc21	none
CC(C)(C)c1ccc(S(=O)(=O)N2CC(C(=O)O)Oc3ccc(Cl)cc32)cc1 (stereo unspecified)	none
S=c1[nH]nc(-c2cccc(Cl)c2)n1/N=C/c1ccc(-c2ccccc2Br)o1	none
Cc1c(N2C(=O)/C(=C\c3ccccc3O)SC2=S)c(=O)n(-c2ccccc2)n1C	hERG protect 17, KCNQ1 act 42
O=[N+]([O-])c1ccc(Cl)c(/C=N/N2CCN(c3ccccc3)CC2)c1	KCNK9 inh -7.84
O=C(C[n+]1ccccn1)c1ccccc1	none
CC[C@@]1(O)C(=O)OCc2c1cc1n(c2=O)Cc2cc3c(N)cccc3nc2-1	none
CSc1nc2c(c(=O)[nH]1)C(c1ccccc1Cl)CC(=O)N2 (stereo unspecified)	hERG protect 9.7
CCOc1ccc(C(=O)NCC(=O)NCC(c2ccco2)N2CCCCC2)cc1 (stereo unspecified)	none (no result: hERG protect, KCNK9 inh, KCNQ1 block, KCNQ1 act)
Cc1ncc(CO)c(/C=N/NC(=S)Nc2ccc(Cl)c(Cl)c2)c1O	KCNQ1 block 11
CCCc1nc(SCC(=O)Nc2cc(Cl)ccc2OC)c2c(=O)n(C)c(=O)n(C)c2n1	KCNQ1 act 14 (no result: KCNK3 inh)
C=C(C)CN(CC)C(=O)CSc1ccc(S(=O)(=O)N2CCN(C)CC2)cn1	none (no result: hERG protect, KCNK9 inh, KCNQ1 block, KCNQ1 act)
CCOc1cc(N2CCOCC2)c(OCC)cc1NC(=O)Cn1nc(C)c([N+](=O)[O-])c1C	hERG protect 8.3
O=c1ccccn1CCOc1ccccc1Cl	hERG protect 5.3
CC(=O)c1c(N2CCN(Cc3ccccc3)CC2)[nH]c(-c2ccccc2)nc1=S	KCNQ1 act 23
Clc1ccc2c(c1)C(N1CCNCC1)Cc1ccccc1S2 (stereo unspecified)	KCNQ1 block 6
COc1ccccc1CN1CC(C(=O)NCc2ccc(SC)cc2)CCC1=O (stereo unspecified)	none
CCOC(=O)C1=C(c2ccccc2)NC(SCC(=O)Nc2ccc(C)cc2)=C(C#N)C1c1ccco1 (stereo unspecified)	none
CCOP(=O)(OCC)c1nc(-c2ccc(F)cc2)oc1NCc1ccccc1	KCNK9 inh -6.6
CCCCN(C(=O)c1cccc(-n2cccc2)c1)c1c(N)n(Cc2ccccc2)c(=O)[nH]c1=O	none
CCn1nc(C)c(/C=N/NC(=S)Nc2ccc(Cl)cc2Cl)c1C	hERG protect 4.8
CCN(CC)c1ccc(C(=C2C=CC(=[N+](CC)CC)C=C2)c2ccc(N(CC)CC)cc2)cc1	KCNK3 inh -12 (no result: hERG protect, KCNK9 inh, KCNQ1 block, KCNQ1 act)
CCOC(=O)c1ccc(Nc2ncnc3c2cnn3C)cc1	none
COC(=O)c1ccc(CO/N=C/c2cccc([N+](=O)[O-])c2)cc1	KCNK9 inh -6.7
CCN(c1ccccc1)S(=O)(=O)c1ccc(NC(=O)c2nc(S(C)(=O)=O)ncc2Cl)cc1	KCNQ1 act 17
Cc1ccc(C(=O)COC(=O)c2cc(Cl)nc3ccccc23)cc1C	none
CCOc1ccc(C(=O)c2cnc3ccccc3c2N2CCN(CC)CC2)cc1	none
CCCN(CCC)C(=O)C(c1ccccc1)C1(O)CCCCC1 (stereo unspecified)	KCNK3 inh -8.9 (no result: hERG protect, KCNK9 inh, KCNQ1 block, KCNQ1 act)
COc1cccc(-n2nc(C(=O)O)c3ccccc3c2=O)c1	hERG protect 6.5
COc1ccc(Cn2c(=S)[nH]c3ccccc32)cc1	hERG protect 7.2
Cc1cccc(-c2n[nH]c(=S)n2/N=C/c2ccc(C)s2)c1	none
Cc1nn2c(NCc3ccccn3)c3c(nc2c1-c1ccccc1)CCC3	none
Cc1nc(SCC(=O)c2ccccc2)c(C#N)c(-c2ccco2)c1C(=O)NCc1ccco1	KCNQ1 block 6
Cc1nn(-c2ccccc2)c(N)c1Sc1ccccc1[N+](=O)[O-]	none
O=C(NC(=S)N1CCN(Cc2ccc3c(c2)OCO3)CC1)c1ccc(Cl)cc1	hERG protect 24, KCNQ1 act 11
C=CCN(C(=O)C1CSC2(C)CCC(=O)N12)c1nc(-c2ccccc2)cs1 (stereo unspecified)	KCNQ1 block 6
CCCCOC(=O)c1ccc(NC(=O)c2cc(Cl)ccc2OC)cc1	none
COCCN(C(=O)CCN1C(=O)C2CC=CCC2C1=O)c1c(N)n(CC(C)C)c(=O)[nH]c1=O (stereo unspecified)	none (no result: hERG protect, KCNK9 inh, KCNQ1 block, KCNQ1 act)
CC(C)(C)[C@H]1CCC(=O)N([C@H](CSc2ccccc2)Cc2ccccc2)CC1	KCNK9 inh -6.8
CS(=O)(=O)Nc1ccc(C2=NN(S(=O)(=O)c3ccccc3)C(c3cccs3)C2)cc1 (stereo unspecified)	KCNK9 inh -8.1
Cc1cc(C)n(C(=O)/C(C#N)=N\Nc2ccccc2[N+](=O)[O-])n1	none
O=C1CCC[C@@H]2Cc3nc4cc5c(cc4cc3[C@@H]3CCN1[C@H]23)OCO5	none (no result: hERG protect, KCNK9 inh, KCNQ1 block, KCNQ1 act)
CCCn1nnc(NC(=O)C(c2ccccc2)c2ccccc2)n1	hERG protect 6.6
CC(C)(C)C1(O)CC(C(F)(F)F)=NN1C(=O)Cc1ccc([N+](=O)[O-])cc1 (stereo unspecified)	KCNQ1 act 12
O=C(NN1C(=O)/C(=C/c2cccnc2)SC1=S)C(c1ccccc1)c1ccccc1	KCNQ1 block 6
O=C(CCN1CCCCC1)NNC(=S)NC(=O)c1ccc(Br)cc1	none
CCCCCCCCCn1c2c(c(=N)c3c1CCC3)CCCC2	KCNK3 inh -12, KCNQ1 block 10
CCOc1ccc(C(=O)Nc2ccccc2C(=O)O)cc1	hERG protect 7.5
CCC(C)NC(=O)c1ccccc1NC(=O)/C(=C/c1ccc(OC)cc1)c1ccccc1 (stereo unspecified)	KCNQ1 block 7
Cc1ccc(/C=C/C2=NN(Cc3ccccc3Cl)C(=O)CC2)cc1	KCNQ1 block 11
CN1CCN(CCCN2c3ccccc3Sc3ccc(C(F)(F)F)cc32)CC1	KCNQ1 block 6
O=C(NC12CC3CC(CC(C3)C1)C2)c1cc2nc(-c3ccco3)cc(C(F)(F)F)n2n1	KCNQ1 block 6
Cc1ccc(SCC(=O)Nc2ccc(N3CCOCC3)cc2)cc1C	none (no result: hERG protect, KCNK9 inh, KCNQ1 block, KCNQ1 act)
Cc1ccc(C(C(=O)NC2CCCC2)N(Cc2ccc3c(c2)OCO3)C(=O)c2snc(C(N)=O)c2N)cc1 (stereo unspecified)	none
COC(=O)c1ccc(COc2cc(O)c3c(c2)OC(C)(C)CC3=O)cc1	none
Cc1nc(SCC(=O)N2CCCC2=O)nc(C)c1C	none (no result: hERG protect, KCNK9 inh, KCNQ1 block, KCNQ1 act)
COc1ccc(Cl)cc1NS(=O)(=O)c1cccc(C(=O)NCC(C)(C)N2CCOCC2)c1	KCNK3 inh -9 (no result: hERG protect, KCNK9 inh, KCNQ1 block, KCNQ1 act)
CCCOc1ccc(C(=O)NNC(=S)NC(=O)c2cccs2)cc1	hERG protect 8.8, KCNQ1 act 38
